Test results reported in ChEMBL document CHEMBL4414574, “Structure-Based Discovery and Development of a Series of Potent and Selective Bromodomain and Extra-Terminal Protein Inhibitors” (J Med Chem, 2019).
pKd: −log10 of the molar value. Calls of active or inactive are those of the source. The rule behind the calls is not given here.

Experiments:
[1] = test system: MV4-11; assay: Induction of apoptosis in human MV4-11 cells assessed as induction of PARP cleavage at 10 to 1000 nM after 24 hrs by Western blot analysis; assay type: functional, cell-based
In short: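 MV4-11 cells exposed to compound at the indicated doses for 24 h; lysates probed by Western blotting for the target protein, with GAPDH as loading control.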

[2] = Cmax in rat brain at 50 mg/kg, po; assay type: ADME, organism-based; design: dose 50 mg/kg, route oral
[3] = Tmax in ICR mouse at 10 mg/kg, po administered via gavage measured after 0.25 to 24 hrs by UPLC/MS analysis; assay type: ADME, organism-based; conditions: in vivo
In short: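 Male ICR mice dosed orally (3, 10 or 100 mg/kg, per line) in 1% DMSO/0.5% HPMC vehicle; plasma drug levels measured.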

[4] = target: Histone acetyltransferase KAT2A (Homo sapiens) (UniProt Q92830); assay: Binding affinity to human partial length GCN5L2 (E726 to K837 residues) expressed in Escherichia coli BL21 cells assessed as residual binding level at 1 uM measured after 1 hr by quantitative PCR based BROMOscan assay relative to control
In short: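 A BROMOScan competition-binding panel of 32 bromodomains was run at a single 1 μM compound concentration. Results are primary-screen 'Percent Control', where lower values indicate stronger binding.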

[5] = Half life in dog plasma at 1 mg/kg, iv; assay type: ADME, organism-based, Canis lupus familiaris
[6] = target: Cytochrome P450 3A4 (Homo sapiens, UniProt P08684); assay: Time-dependent inhibition of CYP3A4 in human liver microsomes at 10 uM using midazolam or testosterone as substrate preincubated up to 30 mins followed by NADPH generating system addition and measured after 10 mins; assay type: ADME
In short: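 Human liver microsomes 0.2 mg/mL, 100 mM phosphate pH 7.4, 10 μM test compound, preincubated 0, 5, 10 and 30 min at 37 °C; then NADPH plus probe cocktail (5 μM midazolam, 50 μM testosterone, 5 μM dextromethorphan, 10 μM diclofenac, 50 μM phenacetin, 50 μM S-(+)-mephenytoin) added; 10 min reaction; kobs in units of 10^-4/min.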

[7] = test system: MV4-11; assay: Induction of apoptosis in human MV4-11 cells assessed as reduction in BCL-2 mRNA expression after 24 hrs by real time qPCR analysis; assay type: functional, cell-based
[8] = target: Bromodomain-containing protein 2 (Homo sapiens) (UniProt P25440); assay: Inhibition of BRD2 bromodomain 1 (unknown origin)
[9] = Cmax in rat plasma at 50 mg/kg, po; assay type: ADME, organism-based; design: dose 50 mg/kg, route oral
[10] = AUC (0 to infinity) in ICR mouse brain at 50 mg/kg, po administered via gavage measured after 0.25 to 24 hrs by UPLC/MS analysis; assay type: ADME, organism-based; design: dose 50 mg/kg, route oral, time infinity
In short: (§1)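 Male ICR mice were dosed orally in 1% DMSO/0.5% HPMC vehicle. Plasma (and brain, where stated) concentrations gave Tmax, Cmax, T1/2, AUC0-t and AUC0-inf.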

[11] = test system: NCI-H1299; assay: Antiproliferative activity against human NCI-H1299 cells after 72 hrs by CCK8 or SRB assay; assay type: functional, cell-based
[12] = AUC (0 to t) in dog plasma at 1 mg/kg, iv; assay type: ADME, organism-based, Canis lupus familiaris
In short: (§2)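 Compound was given orally or intravenously in 1% DMSO/0.5% HPMC vehicle. Concentrations in plasma, or in brain where stated, gave Tmax, Cmax, T1/2, AUC0-t and AUC0-inf.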

[13] = test system: MV4-11; assay: Induction of apoptosis in human MV4-11 cells assessed as increase in cleaved caspase-9 level after 24 hrs by Western blot analysis; assay type: functional, cell-based
In short: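 MV4-11 cells exposed to test agent at the indicated doses for 24 h. Lysates immunoblotted for full-length and cleaved caspase-3, -7, -8 and -9, with GAPDH as the loading reference.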

[14] = Drug uptake in plasma of Balb/c nude mouse xenografted with human MV4-11 cells at 10 to 50 mg/kg, po measured after 1 to 8 hrs; assay type: ADME, organism-based; conditions: in vivo
In short: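 MV4-11 xenografts in BALB/c nude mice given oral compound; drug concentrations in plasma and tumor tissue measured at 1 h and 8 h after dosing.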

[15] = AUC (0 to infinity) in ICR mouse at 10 mg/kg, po administered via gavage measured after 0.25 to 24 hrs by UPLC/MS analysis; assay type: ADME, organism-based; design: dose 10 mg/kg, route oral, time infinity; conditions: in vivo; in short: as §1
[16] = test system: KG-1; assay: Antiproliferative activity against human KG1 cells after 72 hrs by CCK8 or SRB assay; assay type: functional, cell-based
[17] = AUC (0 to infinity) in ICR mouse plasma at 50 mg/kg, po administered via gavage measured after 0.25 to 24 hrs by UPLC/MS analysis; assay type: ADME, organism-based; design: dose 50 mg/kg, route oral, time infinity; in short: as §1
[18] = Tmax in rat brain at 50 mg/kg, po; assay type: ADME, organism-based
In short: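 Rats dosed orally at 50 mg/kg in 1% DMSO/0.5% HPMC; drug measured in plasma and brain.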

[19] = target: Bromodomain-containing protein 2 (Homo sapiens) (UniProt P25440); assay: Inhibition of BRD2 bromodomain 2 (unknown origin)
In short: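 Bromodomain binding panel (32 bromodomains) screened at 1 μM; primary binding read-out reported as percent of control, lower values meaning stronger binding.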

[20] = Cmax in ICR mouse plasma at 50 mg/kg, po administered via gavage measured after 0.25 to 24 hrs by UPLC/MS analysis; assay type: ADME, organism-based; design: dose 50 mg/kg, route oral
In short: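 Male ICR mice dosed orally in 1% DMSO/0.5% HPMC vehicle; plasma or brain drug levels used to derive Tmax, Cmax, AUC0-t, AUC0-inf and T1/2.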

[21] = Half life in rat liver microsomes; assay type: ADME, Microsome
[22] = target: Bromodomain-containing protein 4 (Homo sapiens, UniProt O60885); assay: Binding affinity to His6-tagged human BRD4 bromodomain 1 expressed in Escherichia coli BL21(DE3) )-codon plus-RIL cells by isothermal titration calorimetric method
In short: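 BRD4 BD1 was His6-tagged and expressed in E. coli BL21(DE3)-codon plus-RIL with IPTG induction overnight at 16 °C. It was purified on Ni-NTA with imidazole step elution and concentrated in HEPES pH 7.5/NaCl/DTT gel filtration buffer. Kd was measured by isothermal titration calorimetry.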

[23] = target: SWI/SNF-related matrix-associated actin-dependent regulator of chromatin subfamily A member 4 (Homo sapiens) (UniProt P51532); assay: Binding affinity to human partial length SMARCA4 (A1448 to S1575 residues) expressed in Escherichia coli BL21 cells assessed as residual binding level at 1 uM measured after 1 hr by quantitative PCR based BROMOscan assay relative to control
In short: (§3)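 Bromodomain panel screen (32 bromodomains) run at 1 μM single concentration; primary binding reported as 'Percent Control', lower values meaning stronger interaction.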

[24] = AUC (0 to t) in dog plasma at 3 mg/kg, po; assay type: ADME, organism-based, Canis lupus familiaris; in short: as §2
[25] = target: Protein polybromo-1 (Homo sapiens) (UniProt Q86U86); assay: Binding affinity to human partial length PB1 bromodomain 5 (S645 to D766 residues) expressed in Escherichia coli BL21 cells assessed as residual binding level at 1 uM measured after 1 hr by quantitative PCR based BROMOscan assay relative to control; in short: as §3
[26] = Tmax in ICR mouse brain at 50 mg/kg, po administered via gavage measured after 0.25 to 24 hrs by UPLC/MS analysis; assay type: ADME, organism-based
In short: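 Male ICR mice dosed orally at 50 mg/kg in 1% DMSO/0.5% HPMC; drug measured in plasma and brain.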

[27] = Cmax in dog plasma at 3 mg/kg, po; assay type: ADME, organism-based, Canis lupus familiaris; design: dose 3 mg/kg, route oral

Chain of Bromodomain-containing protein 2 (Homo sapiens) (P25440 whole entry, looked up): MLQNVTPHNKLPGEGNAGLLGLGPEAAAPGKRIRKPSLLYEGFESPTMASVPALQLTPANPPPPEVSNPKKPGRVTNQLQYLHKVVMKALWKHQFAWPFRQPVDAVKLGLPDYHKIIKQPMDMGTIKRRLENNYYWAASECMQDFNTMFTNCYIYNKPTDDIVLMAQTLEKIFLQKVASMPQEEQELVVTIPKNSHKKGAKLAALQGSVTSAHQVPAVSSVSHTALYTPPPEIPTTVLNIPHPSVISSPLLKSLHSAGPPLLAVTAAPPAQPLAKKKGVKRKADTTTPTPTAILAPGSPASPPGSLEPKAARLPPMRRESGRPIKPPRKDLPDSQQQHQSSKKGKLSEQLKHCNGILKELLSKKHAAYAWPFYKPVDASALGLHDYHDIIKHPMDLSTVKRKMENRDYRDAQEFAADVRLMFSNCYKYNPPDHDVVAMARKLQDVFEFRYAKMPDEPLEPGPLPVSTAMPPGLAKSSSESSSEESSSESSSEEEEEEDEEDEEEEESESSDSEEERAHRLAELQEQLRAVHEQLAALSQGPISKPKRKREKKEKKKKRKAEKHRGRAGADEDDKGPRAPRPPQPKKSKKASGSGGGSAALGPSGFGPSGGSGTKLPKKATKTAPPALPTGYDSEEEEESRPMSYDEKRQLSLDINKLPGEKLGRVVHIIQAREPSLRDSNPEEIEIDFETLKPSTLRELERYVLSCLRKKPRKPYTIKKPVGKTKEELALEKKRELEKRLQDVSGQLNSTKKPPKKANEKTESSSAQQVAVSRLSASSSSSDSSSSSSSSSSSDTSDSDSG
Chain of Protein polybromo-1 (Homo sapiens) (Q86U86 whole entry, the tested form may be a part): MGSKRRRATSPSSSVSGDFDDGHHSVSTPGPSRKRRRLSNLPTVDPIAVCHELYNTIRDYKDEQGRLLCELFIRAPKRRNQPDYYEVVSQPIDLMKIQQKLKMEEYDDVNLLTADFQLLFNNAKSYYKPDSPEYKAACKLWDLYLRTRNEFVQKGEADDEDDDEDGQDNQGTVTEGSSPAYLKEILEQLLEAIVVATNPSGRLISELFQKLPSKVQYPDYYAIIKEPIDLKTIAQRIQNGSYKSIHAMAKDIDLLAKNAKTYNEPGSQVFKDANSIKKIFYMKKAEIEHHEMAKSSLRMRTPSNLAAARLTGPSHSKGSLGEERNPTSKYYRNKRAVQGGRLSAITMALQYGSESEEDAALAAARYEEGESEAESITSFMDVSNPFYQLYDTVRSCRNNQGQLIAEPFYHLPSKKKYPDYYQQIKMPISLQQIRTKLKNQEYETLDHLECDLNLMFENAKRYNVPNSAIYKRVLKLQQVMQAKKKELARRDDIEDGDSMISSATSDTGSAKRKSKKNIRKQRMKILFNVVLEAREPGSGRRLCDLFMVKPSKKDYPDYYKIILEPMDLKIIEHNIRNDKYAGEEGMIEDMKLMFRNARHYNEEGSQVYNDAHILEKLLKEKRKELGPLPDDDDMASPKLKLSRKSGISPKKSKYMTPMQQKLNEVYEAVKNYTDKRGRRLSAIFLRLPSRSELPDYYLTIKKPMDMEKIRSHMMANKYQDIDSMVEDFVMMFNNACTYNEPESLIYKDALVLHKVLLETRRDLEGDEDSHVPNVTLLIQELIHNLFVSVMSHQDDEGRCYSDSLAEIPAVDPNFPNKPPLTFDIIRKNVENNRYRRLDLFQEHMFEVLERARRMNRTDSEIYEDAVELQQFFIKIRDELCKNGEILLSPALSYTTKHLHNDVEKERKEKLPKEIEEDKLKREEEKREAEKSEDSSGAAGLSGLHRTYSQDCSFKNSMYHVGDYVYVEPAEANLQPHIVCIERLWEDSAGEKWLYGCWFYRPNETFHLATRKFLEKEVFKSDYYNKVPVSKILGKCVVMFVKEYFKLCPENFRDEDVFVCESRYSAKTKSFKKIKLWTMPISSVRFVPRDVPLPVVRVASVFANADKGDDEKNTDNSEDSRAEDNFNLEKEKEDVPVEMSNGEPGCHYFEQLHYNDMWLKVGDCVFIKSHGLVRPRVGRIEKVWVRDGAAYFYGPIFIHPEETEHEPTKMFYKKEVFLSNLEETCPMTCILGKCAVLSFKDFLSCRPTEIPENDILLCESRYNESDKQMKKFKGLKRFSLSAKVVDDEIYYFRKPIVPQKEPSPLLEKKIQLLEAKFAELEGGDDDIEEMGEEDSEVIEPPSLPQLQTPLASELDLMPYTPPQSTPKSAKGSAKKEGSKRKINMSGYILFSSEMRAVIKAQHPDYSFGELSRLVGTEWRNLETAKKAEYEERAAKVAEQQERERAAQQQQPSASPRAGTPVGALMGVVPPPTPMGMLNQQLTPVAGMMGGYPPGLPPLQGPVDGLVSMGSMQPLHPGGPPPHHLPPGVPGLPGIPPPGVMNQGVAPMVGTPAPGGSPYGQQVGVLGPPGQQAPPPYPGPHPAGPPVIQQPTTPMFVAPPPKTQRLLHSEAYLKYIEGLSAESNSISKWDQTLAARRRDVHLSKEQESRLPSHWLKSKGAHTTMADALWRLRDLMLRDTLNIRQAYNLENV
Chain of Cytochrome P450 3A4 (P08684 whole entry): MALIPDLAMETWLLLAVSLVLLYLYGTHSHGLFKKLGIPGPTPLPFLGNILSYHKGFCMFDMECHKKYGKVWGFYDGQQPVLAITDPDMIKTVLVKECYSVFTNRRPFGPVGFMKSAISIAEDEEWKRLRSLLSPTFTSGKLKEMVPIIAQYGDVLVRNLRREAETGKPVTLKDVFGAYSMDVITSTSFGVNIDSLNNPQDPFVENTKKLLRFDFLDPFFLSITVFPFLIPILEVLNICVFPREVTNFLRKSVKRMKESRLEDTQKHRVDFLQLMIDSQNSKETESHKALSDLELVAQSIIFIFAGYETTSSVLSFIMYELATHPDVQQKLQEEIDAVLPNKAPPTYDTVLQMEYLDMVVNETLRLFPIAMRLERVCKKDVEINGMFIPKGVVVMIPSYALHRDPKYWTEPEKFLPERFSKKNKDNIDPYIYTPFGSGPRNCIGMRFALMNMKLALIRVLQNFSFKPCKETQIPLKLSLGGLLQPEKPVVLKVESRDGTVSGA
Chain of Histone acetyltransferase KAT2A (Homo sapiens) (Q92830 2-837 limits assumed): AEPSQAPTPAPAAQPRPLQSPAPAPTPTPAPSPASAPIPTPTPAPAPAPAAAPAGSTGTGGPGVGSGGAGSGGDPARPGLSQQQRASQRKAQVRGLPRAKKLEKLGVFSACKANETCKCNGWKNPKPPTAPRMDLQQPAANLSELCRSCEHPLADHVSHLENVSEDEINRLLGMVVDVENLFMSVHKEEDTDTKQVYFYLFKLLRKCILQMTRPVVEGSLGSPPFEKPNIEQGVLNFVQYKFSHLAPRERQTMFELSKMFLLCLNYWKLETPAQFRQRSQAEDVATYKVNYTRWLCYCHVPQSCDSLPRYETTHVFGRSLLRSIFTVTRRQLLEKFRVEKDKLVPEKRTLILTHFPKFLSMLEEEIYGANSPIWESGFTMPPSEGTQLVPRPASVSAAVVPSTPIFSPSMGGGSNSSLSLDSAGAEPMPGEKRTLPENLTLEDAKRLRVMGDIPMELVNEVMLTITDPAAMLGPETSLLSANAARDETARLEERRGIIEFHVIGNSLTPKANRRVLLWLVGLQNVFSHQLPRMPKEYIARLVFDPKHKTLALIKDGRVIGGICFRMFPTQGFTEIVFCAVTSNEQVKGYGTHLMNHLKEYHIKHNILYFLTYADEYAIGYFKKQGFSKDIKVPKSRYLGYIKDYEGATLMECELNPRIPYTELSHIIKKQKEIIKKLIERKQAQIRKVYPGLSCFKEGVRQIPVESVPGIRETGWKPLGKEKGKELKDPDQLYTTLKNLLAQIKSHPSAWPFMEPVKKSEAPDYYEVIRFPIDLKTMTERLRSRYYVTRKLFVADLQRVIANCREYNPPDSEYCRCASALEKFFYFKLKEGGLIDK

What does the source list for `Cc1ccc(-n2nc(C(=O)N3C[C@@H](C)N[C@@H](C)C3)nc2-c2ccc3c(c2)N(C2CCCC2)[C@H](C)C(=O)N3C)cc1`?
Activity [1]: Active; Cmax [2]: 87.6 ng/mL; Tmax [3]: 1.1 h; Activity [4]: 70 to 100%; half-life [5]: 9.4 h; TDI [6]: 8 ×10⁻⁴ /min; Activity [7]: Active; inhibition activity call (active/inactive) [8]: Active; Cmax [9]: 1250 ng/mL; AUC(0-inf) [10]: 2340 ng·h/mL; Activity [11]: Active; AUC(0-t) [12]: 726 ng·h/mL; Activity [13]: Dose-dependent effect; Drug uptake [14]: Active; AUC(0-inf) [15]: 7390 ng·h/mL; Activity [16]: Active; AUC(0-inf) [17]: 16800 ng·h/mL; Tmax [18]: 0.9 h; inhibition [19]: Active; Cmax [20]: 4020 ng/mL; half-life [21]: 0.817 h; pKd [22]: 7.82; Activity [23]: 70 to 100%; AUC(0-t) [24]: 747 ng·h/mL; Activity [25]: 70 to 100%; Tmax [26]: 1 h; Cmax [27]: 216 ng/mL
